Experimental findings from ChEMBL document CHEMBL1155735, “Isolation and bioactivities of constitutents of the roots of Garcinia atroviridis” (J Nat Prod, 2001) are described below.

In brackets after ≈: the same amount, converted by molar mass. Activity calls are given as the source filed them. The rule behind the calls is not given here.

One assay has as its system Staphylococcus aureus. Kind of assay: Antibacterial activity against Staphylococcus aureus at 10 ug/disk by disk diffusion method. The assay is classed as functional. Particulars: read-out: DIZ. An outline of the steps:
(§1)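 Disk diffusion, with test compound applied at 10 µg per disk. Streptomycin sulfate served as the reference antibacterial. Procedure followed an earlier report.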

A further assay has as its system Bacillus cereus. Description: Antibacterial activity against Bacillus cereus at 10 ug/disk by disk diffusion method. The class given is functional. Particulars: read-out: DIZ. An outline of the steps: as §1
For another assay, the system named is Escherichia coli. Description: Antibacterial activity against Escherichia coli at 10 ug/disk by disk diffusion method. The assay is classed as functional. An outline of the steps: as §1
Another assay relates to Aspergillus ochraceus. Kind of assay: Antifungal activity against Aspergillus ochraceus at 10 ug/disk by disk diffusion method. The class given is functional, organism-based.
The next assay concerns Candida albicans. Description: […] activity against Candida albicans at 10 ug/disk by disk diffusion method. The assay is classed as functional, organism-based.
The next assay concerns HeLa. Description: Cytotoxicity against human HeLa cells after 72 hrs by MTT assay. The assay is classed as functional, cell-based. An outline of the steps:
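Human cervical carcinoma HeLa cells were exposed for 72 h and viability read by MTT. IC50 values were reported in µg/mL, with doxorubicin and colchicine run as reference standards. Method followed an earlier report.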

In the case of `COc1c(O)c(CC=C(C)C)c(CC=C(C)C)c2c1Oc1cc(O)cc(O)c1C(=O)O2` [ATROVIRISIDONE], the values for the zone of inhibition at 10 µg/disc with Staphylococcus aureus and in the assay with Bacillus cereus were 8 mm and 7.5 mm, respectively. Besides, in the assay with Escherichia coli, the “diameter of the inhibition zone (DIZ)” value was “inactive”. Besides, the outcome in the assay with Aspergillus ochraceus and with Candida albicans was inactive. Also, in the assay with HeLa, the concentration for half-maximal inhibition (IC50) was more than 30 µg/mL.
For the molecule `COC(=O)c1c(O)cc(O)cc1OC1=C(OC)C(=O)C(CC=C(C)C)=C(CC=C(C)C)C1=O` [ATROVIRINONE], the zone of inhibition at 10 µg/disc with Staphylococcus aureus and with Bacillus cereus was 6.5 mm throughout. The “diameter of the inhibition zone (DIZ)” value in the assay on Escherichia coli is “inactive”. In addition, the result in the assay with Aspergillus ochraceus and in the assay on Candida albicans was inactive. In the assay with HeLa, this molecule displayed an IC50 of 15 µg/mL (≈ 32.9 µM).
For `COc1cccc2c1C(=O)c1c(O)c3c(c(O)c1C2=O)C[C@@](O)(C(=O)CO)C[C@@H]3O[C@H]1C[C@H](N)[C@H](O)[C@H](C)O1` [DOXORUBICIN], the concentration for half-maximal inhibition (IC50) with HeLa was found to be 11 µg/mL (≈ 20.2 µM).
On the same count and under the same terms, next, `COc1cc2c(c(OC)c1OC)-c1ccc(OC)c(=O)cc1[C@@H](NC(C)=O)CC2` [COLCHICINE]: 21 µg/mL (≈ 52.6 µM).
As for `CN[C@@H]1[C@H](O[C@H]2[C@H](O[C@H]3[C@H](O)[C@@H](O)[C@H](N=C(N)N)[C@@H](O)[C@@H]3N=C(N)N)O[C@@H](C)[C@]2(O)C=O)O[C@@H](CO)[C@H](O)[C@H]1O` [STREPTOMYCIN], the zone of inhibition at 10 µg/disc in the assay on Staphylococcus aureus amounted to 13.5 mm; in the assay with Bacillus cereus, 21 mm; in the assay on Escherichia coli (read-out: DIZ), 12.5 mm.
